Experimental data from different studies.
Each line is one published result; the experiments were not run side by side. pEC50, pIC50: −log10 of the molar value. In brackets after ≈: the same amount, converted by molar mass.

Compound	target or system	test	test system	conditions	quantity	value
C[C@H](Oc1nccc(-c2noc([C@@]3(C)CCCc4sc(N)c(C#N)c43)n2)n1)[C@@H]1CCCN1C	BaF3	cell growth or viability	–	72 h	pEC50	6.50
COc1cc(N=C2C(=O)N(Cc3ccccc3)c3ccccc32)cc(OC)c1	L02	cell growth or viability, MTT	–	48 h	pIC50	< 4.00
CCOC(=O)C1=C(CN2CCC[C@H]2C(=O)Nc2ccc(B(O)O)cc2)NC(c2nccs2)=N[C@H]1c1ccc(F)cc1Br	Hepatitis B virus	viral replication, inhibitor, qPCR	HepDES19	72 h	pEC50	6.00
O=C1C(=Nc2ccccc2I)c2ccccc2N1Cc1ccc([N+](=O)[O-])cc1	L02	cell growth or viability, MTT	–	48 h	pIC50	4.25
CCOC(=O)C1=C(CN2CCC(C(=O)Nc3ccc(B4OC(C)(C)C(C)(C)O4)cc3)C2)NC(c2nccs2)=NC1c1ccc(F)cc1Br (stereo not drawn)	Hepatitis B virus	viral replication, inhibitor, qPCR	HepDES19	72 h	pEC50	6.11
Cc1ccc(CN2C(=O)C(=Nc3cccc(Cl)c3)c3ccccc32)cc1	L02	cell growth or viability, MTT	–	48 h	pIC50	5.32
C[C@H]1CNCCN1c1nccc(-c2onc3c2CCC[C@@]32CCCc3sc(N)c(C#N)c32)n1	BaF3	cell growth or viability	–	72 h	pEC50	6.43
CCOC(=O)C1=C(CN2CCC[C@H]2C(=O)Nc2cccc(B(O)O)c2)NC(c2nccs2)=N[C@H]1c1ccc(F)cc1Br	Hepatitis B virus	viral replication, inhibitor, qPCR	HepDES19	72 h	pEC50	5.72
CNC(=S)NN=Cc1ccc(F)cc1	Leishmania tropica	parasite growth, MTT	–	72 h, promastigote	pIC50	3.36
Cc1nc(Nc2ncc(C(=O)Nc3c(C)cccc3Cl)s2)cc(N2CC[C@H](O)C2)n1	NALM-6	cell growth or viability, ATP luminescence	–	10 µM, 72 h	inhibition	68%
COc1ccc(C=NNC(=S)Nc2cccnc2)cc1	Leishmania tropica	parasite growth	J774.A1	72 h, intracellular, amastigote	pIC50	3.46
Nc1nn2c(-c3ccco3)cc(-c3ccc(OCc4ccccc4)cc3)nc2c1N=Nc1ccc(F)cc1	Saccharomyces cerevisiae	microbial growth, broth dilution	ATCC9763	–	MIC	31.3 µg/mL (≈ 62 µM)
O=C1C(=Nc2cccc(Cl)c2)c2ccccc2N1Cc1ccc([N+](=O)[O-])cc1	L02	cell growth or viability, MTT	–	48 h	pIC50	4.64
Cc1nc(NC(=O)N2CCC[C@H]2C(N)=O)sc1-c1ccnc(C(C)(C)C(F)(F)F)c1	CAL-51	cell growth or viability, ATP luminescence	–	5 days	pEC50	4.59
O=C1C(=Nc2ccccc2I)c2ccccc2N1Cc1ccc(Br)cc1	L02	cell growth or viability, MTT	–	48 h	pIC50	4.45
CNC(=S)NN=Cc1ccc(O)c(OC)c1	Leishmania tropica	parasite growth	J774.A1	72 h, intracellular, amastigote	pIC50	3.61
Nc1ccn([C@@H]2CS[C@H](CO)O2)c(=O)n1	Hepatitis B virus	viral replication, inhibitor, qPCR	HepDES19	72 h	pEC50	6.40
O=C1Nc2ccccc2C1=Nc1cccc(Cl)c1	L02	cell growth or viability, MTT	–	48 h	pIC50	4.80
